B1: Osa-1-4 twister ribozyme (parent)
chain: CCGCCUAACACUGCCAAUGCCGGUCCCAAGCCCGGAUAAAAGUGGAGGGGGCGG

In this series the parent is B1. Description: self-cleavage, relative activity (ratio to wild type); higher = more cleavage; co-transcriptional. The essentials:
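A DNA template encoding a 54-nucleotide twister ribozyme from Oryza sativa was made so that each of the 48 positions downstream of the cleavage site carried 97 % wild-type base and 1 % of each other base. Transcription in vitro ran for 2 h at 37 °C, during which the ribozyme could cleave itself. Reverse transcription used a template-switching oligonucleotide, and the products were PCR-amplified and deep-sequenced. Each read was scored as cleaved or uncleaved by whether upstream sequence was present, and relative activity is the fraction cleaved normalised to wild type.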
For the variant CCGCCUAACACUGCCAAUGCCGGUCCCAAACCCGGAUAAAAGUGGAGGGGUCGG [G30A G51U], the self-cleavage was determined as 0.04.
The value for CCGCCUAACACUGCCAAUGCCGGUCCCAAACCCGGAUAAAAGUGGAGGGGACGG [G30A G51A] was 0.04; that for CCGCCUAACACUGCCAAUGCCGGUCCCAAACCCGGAUAAAAGUGGAGGGGCCGG [G30A G51C] was 0.02; that for CCGCCUAACACUGCCAACGCCGGUCCCAUGCCCGGAUAAAAGUGGAGGGGGCGG [A29U U18C] was 0.13.
Consider CCGCCUAACACUGCCAAAGCCGGUCCCAUGCCCGGAUAAAAGUGGAGGGGGCGG [A29U U18A], for which the self-cleavage was 0.12.
The value for CCGCCUAACACUGCCAAGGCCGGUCCCAUGCCCGGAUAAAAGUGGAGGGGGCGG [A29U U18G] was 0.25.
In the case of CCGCCUAACACUGCCAAUGCCGGUCCCAUGCCCGGAUAAAAGUGGAGGGGCCGG [A29U G51C] it was 0.05.
The value for CCGCCUAACACUGCCAAUGCCGGUCCCAUGCCCGGAUAAAAGUGGAGGGGUCGG [A29U G51U] was 0.04; that for CCGCCUAACACUGCCAAUGCCGGUCCCAUGCCCGGAUAAAAGUGGAGGGGACGG [A29U G51A] was 0.06.
As to CCGCCUAACACUGCCAAUGCCGGUCCCAUGCCCGGAUAAAAGUGGAGGGGGCAG [A29U G53A], the self-cleavage came out at 0.07.
CCGCCUAACACUGCCAAUGCCGGUCCCAUGCCCGGAUAAAAGUGGAGGGGGCCG [A29U G53C]: the self-cleavage was found to be 0.04.
In the case of CCGCCUAACACUGCCAAUGCCGGUCCCAUGCCCGGAUAAAAGUGGAGGGGGCUG [A29U G53U] it was 0.06; in that of CCGCCUAACACUGCCAAUGCCGGUCCCAUGCCCGGAUAAAAGUGGAGGGGGCGU [A29U G54U], 0.27.
Take CCGCCUAACACUGCCAAUGCCGGUCCCAUGCCCGGAUAAAAGUGGAGGGGGCGC [A29U G54C]: the self-cleavage was 0.06.
On to CCGCCUAACACUGCCAAUGCCGGUCCCAUGCCCGGAUAAAAGUGGAGGGGGCGA [A29U G54A], for which the self-cleavage came out at 0.09.
CCGCCUAACACUGCCAAUGCCGGUCCCAAACCCGGAUAAAAGUGGAGGGGGCGG [G30A]: the self-cleavage was determined as 0.04.
For CCGCCUAACACUGCCAAUGCCGGUCCCAACCCCGGAUAAAAGUGGAGGGGGCGG [G30C], the self-cleavage came to 0.04.
The value for CCGCCUAACACUGCCAAUGCCGGUCCCAUGCCCGGACAAAAGUGGAGGGGGCGG [A29U U37C] was 0.14.
The value for CCGCCUAACACUGCCAAUGCCGGUCCCAUGCCCGGAGAAAAGUGGAGGGGGCGG [A29U U37G] was 0.23; that for CCGCCUAACACUGCCAAUGCCGGUCCCAUGCCCGGAAAAAAGUGGAGGGGGCGG [A29U U37A] was 0.16.
As for CCGCCUAACACUGCCAAUGCCGGACCCAAACCCGGAUAAAAGUGGAGGGGGCGG [G30A U24A], the self-cleavage amounted to 0.03.
In the case of CCGCCUAACACUGCCAAUGCCGGCCCCAAACCCGGAUAAAAGUGGAGGGGGCGG [G30A U24C], the self-cleavage amounted to 0.03.
The value for CCGCCUAACACUGCCAAUGCCGGGCCCAAACCCGGAUAAAAGUGGAGGGGGCGG [G30A U24G] was 0.01; that for CCGCCUAACACUGCCAAUGCCGGUCCCAAACCCGGAUAAAAGAGGAGGGGGCGG [G30A U43A] was 0.04; that for CCGCCUAACACUGCCAAUGCCGGUCCCAAACCCGGAUAAAAGCGGAGGGGGCGG [G30A U43C] was 0.02.
The value for CCGCCUAACACUGCCAAUGCCGGUCCCAAACCCGGAUAAAAGGGGAGGGGGCGG [G30A U43G] was 0.04; that for CCGCCUAACACUGCCAAUGCCGGUCCCAAACCCGGAUAAAAGUGUAGGGGGCGG [G30A G45U] was 0.02; that for CCGCCUAACACUGCCAAUGCCGGUCCCAAACCCGGAUAAAAGUGCAGGGGGCGG [G30A G45C] was 0.02.
In the case of CCGCCUAACACUGCCAAUGCCGGUCCCAAACCCGGAUAAAAGUGAAGGGGGCGG [G30A G45A] it was 0.03; in that of CCGCCUAACACUGCCAAUGCCGGUCCCAAACCCGGAUAAAAUUGGAGGGGGCGG [G30A G42U], 0.02; in that of CCGCCUAACACUGCCAAUGCCGGUCCCAAACCCGGAUAAAACUGGAGGGGGCGG [G30A G42C], 0.03.
In the case of CCGCCUAACACUGCCAAUGCCGGUCCCAAACCCGGAUAAAAAUGGAGGGGGCGG [G30A G42A], the self-cleavage turned out to be 0.04.
For CCGCCUAACACUGCCAAUGCCGGUCCCAAACCCGGAUAAAAGUCGAGGGGGCGG [G30A G44C], the self-cleavage worked out at 0.04.
On to CCGCCUAACACUGCCAAUGCCGGUCCCAAACCCGGAUAAAAGUUGAGGGGGCGG [G30A G44U], for which the self-cleavage was 0.04.
On to CCGCCUAACACUGCCAAUGCCGGUCCCAAACCCGGAUAAAAGUAGAGGGGGCGG [G30A G44A], for which the self-cleavage amounted to 0.04.
Consider CCGCCUAACACUGCCAAUGCCGGUCCCAAACCCGGAUAAAAGUGGAGGGGGCCG [G30A G53C], for which the self-cleavage is 0.03.
In the case of CCGCCUAACACUGCCAAUGCCGGUCCCAAACCCGGAUAAAAGUGGAGGGGGCAG [G30A G53A] it was 0.03.
The value for CCGCCUAACACUGCCAAUGCCGGUCCCAAACCCGGAUAAAAGUGGAGGGGGCUG [G30A G53U] was 0.04.
Regarding CCGCCUAACACUGCCAAUGCCGGUCCCAAACCCGGACAAAAGUGGAGGGGGCGG [G30A U37C], the self-cleavage is 0.03.
In the case of CCGCCUAACACUGCCAAUGCCGGUCCCAAACCCGGAAAAAAGUGGAGGGGGCGG [G30A U37A], the self-cleavage is 0.03.
In the case of CCGCCUAACACUGCCAAUGCCGGUCCCAAACCCGGAGAAAAGUGGAGGGGGCGG [G30A U37G] it was 0.05.
The value for CCGCCUAACACUGCCAAUGCCGGUCCCAACCCCAGAUAAAAGUGGAGGGGGCGG [G30C G34A] was 0.07; that for CCGCCUAACACUGCCAAUGCCGGUCCCAACCCCCGAUAAAAGUGGAGGGGGCGG [G30C G34C] was 0.04.
The value for CCGCCUAACACUGCCAAUGCCGGUCCCAACCCCUGAUAAAAGUGGAGGGGGCGG [G30C G34U] was 0.04; that for CCGCCUAACACUGCCAAUGCCGGUCCCAAACCCGGAUAAAAGUGGAUGGGGCGG [G30A G47U] was 0.02.
In the case of CCGCCUAACACUGCCAAUGCCGGUCCCAAACCCGGAUAAAAGUGGAAGGGGCGG [G30A G47A], the self-cleavage stood at 0.03.
In the case of CCGCCUAACACUGCCAAUGCCGGUCCCAAACCCGGAUAAAAGUGGACGGGGCGG [G30A G47C] it was 0.02.
For the variant CCGCCUAACACUGCCAAGGCCGGUCCCAAACCCGGAUAAAAGUGGAGGGGGCGG [G30A U18G], the self-cleavage is 0.06.

The values above are taken from the RNAGym collection of RNA variant scans (doi:10.1002/anie.201605470).
